# In ChEMBL document CHEMBL3352220, “Design, synthesis, anticancer activity and docking studies of novel 4-morpholino-7,8-dihydro-5H-thiopyrano[4,3-d]pyrimidine derivatives as mTOR inhibitors” (Bioorg Med Chem, 2014):
# Columns and labels:
# [1] = Cytotoxicity against human PC3 cells after 72 hrs by MTT assay; assay type: functional, cell-based; conditions: PC-3, 72 h
# Procedure, shortened: (§1)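 Cells grown in MEM with 10% FBS; ~4 × 10³ cells/well plated and held 24 h at 37 °C, 5% CO2. Compounds added at indicated final concentrations for 72 h. MTT added, 4 h at 37 °C; formazan dissolved in DMSO, absorbance read at 492 nm against 630 nm reference. Tested three times per cell line; inhibition rates or IC50 averaged from two determinations.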
# [2] = molecular target: Phosphatidylinositol 4,5-bisphosphate 3-kinase catalytic subunit alpha isoform (Homo sapiens) (UniProt P42336); test: Inhibition of PI3K-alpha (unknown origin) using l-alpha-phosphatidylinositol as substrate at 10 uM after 60 mins by luminescence assay
# Sequence of Phosphatidylinositol 4,5-bisphosphate 3-kinase catalytic subunit alpha isoform (Homo sapiens) (P42336 whole entry, canonical isoform): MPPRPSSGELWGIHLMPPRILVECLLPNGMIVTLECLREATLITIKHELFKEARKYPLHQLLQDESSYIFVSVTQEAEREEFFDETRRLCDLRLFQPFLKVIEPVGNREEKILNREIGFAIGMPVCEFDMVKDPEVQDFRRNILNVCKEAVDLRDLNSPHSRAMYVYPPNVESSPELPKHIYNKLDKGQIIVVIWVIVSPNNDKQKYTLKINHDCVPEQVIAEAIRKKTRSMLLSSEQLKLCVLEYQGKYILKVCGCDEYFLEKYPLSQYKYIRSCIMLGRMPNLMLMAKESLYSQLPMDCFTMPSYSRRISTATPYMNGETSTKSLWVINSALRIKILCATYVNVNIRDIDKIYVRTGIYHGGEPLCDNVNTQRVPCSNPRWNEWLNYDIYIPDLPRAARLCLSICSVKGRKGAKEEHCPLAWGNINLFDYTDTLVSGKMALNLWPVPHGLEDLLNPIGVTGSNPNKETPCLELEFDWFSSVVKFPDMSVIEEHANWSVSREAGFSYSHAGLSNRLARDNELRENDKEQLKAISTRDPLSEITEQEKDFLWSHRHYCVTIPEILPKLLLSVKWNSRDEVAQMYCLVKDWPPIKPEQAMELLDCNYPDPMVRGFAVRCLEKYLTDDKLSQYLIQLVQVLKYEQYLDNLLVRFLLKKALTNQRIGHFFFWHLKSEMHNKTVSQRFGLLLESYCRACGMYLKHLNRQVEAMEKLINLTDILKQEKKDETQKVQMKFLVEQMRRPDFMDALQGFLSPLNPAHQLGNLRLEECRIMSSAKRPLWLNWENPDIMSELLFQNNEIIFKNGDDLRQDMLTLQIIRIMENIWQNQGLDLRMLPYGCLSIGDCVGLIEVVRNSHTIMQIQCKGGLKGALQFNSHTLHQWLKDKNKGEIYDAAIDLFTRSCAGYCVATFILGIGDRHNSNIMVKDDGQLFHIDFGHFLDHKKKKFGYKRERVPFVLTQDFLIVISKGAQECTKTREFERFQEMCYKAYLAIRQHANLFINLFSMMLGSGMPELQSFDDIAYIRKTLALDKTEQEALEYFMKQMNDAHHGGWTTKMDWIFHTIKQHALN
# [3] = molecular target: T1, Serine/threonine-protein kinase mTOR (Homo sapiens, UniProt P42345); test: Inhibition of mTOR kinase (unknown origin) after 1 hr by TR-FRET assay
# [4] = Cytotoxicity against human H460 cells after 72 hrs by MTT assay; assay type: functional, cell-based; conditions: NCI-H460, 72 h; procedure, shortened: as §1
# PC-3 = test: Selectivity ratio of BMCL-200908069-1 IC50 to compound IC50 for human PC3 cells; assay type: functional
# [5] = Selectivity ratio of BMCL-200908069-1 IC50 to compound IC50 for human H460 cells; assay type: functional
# [6] = molecular target: T1, Serine/threonine-protein kinase mTOR; test: Selectivity ratio of BMCL-200908069-1 IC50 to compound IC50 for mTOR kinase (unknown origin)
Compound,inhibition [2],IC50 [3],Ratio IC50 [6],IC50 [1],IC50 [4],Ratio IC50 (PC-3),Ratio IC50 [5]
Oc1c(Br)cc(/C=N/Nc2nc3c(c(N4CCOCC4)n2)CSCC3)cc1Br,21.6%,2.67 µM,–,> 20 µM,–,–,–
COc1cc(/C=N/Nc2nc3c(c(N4CCOCC4)n2)CS(=O)(=O)CC3)cc(OC)c1O,6.2%,2.2 µM,–,> 20 µM,–,–,–
O=S1(=O)CCc2nc(N/N=C/c3cc(Br)c(O)c(Br)c3)nc(N3CCOCC3)c2C1,24.9%,6.93 µM,–,> 20 µM,–,–,–

# The next molecules have a lower IC50 [3] than those just listed; values first:
inhibition [2],IC50 [3],Ratio IC50 [6],Compound,IC50 [1],IC50 [4],Ratio IC50 (PC-3),Ratio IC50 [5]
18.8%,1.94 µM,–,Oc1ccc(/C=N/Nc2nc3c(c(N4CCOCC4)n2)CSCC3)cc1Br,14.4 µM,10.8 µM,–,–
–,1.37 µM,–,COc1cc(/C=N/Nc2nc(N3CCOCC3)nc(N3CCOCC3)n2)cc(OC)c1O,16.3 µM,9.52 µM,–,–
12%,0.8 µM,1.71,COc1cc(/C=N/Nc2nc3c(c(N4CCOCC4)n2)CSCC3)cc(OC)c1O,11.9 µM,7.43 µM,1.37,1.28
